What was measured:
[1] = system: HL-60; assay: In vitro induction of HL-60 cell differentiation.; type: functional, Homo sapiens; parameters: reference not given here
Outline: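 HL-60 differentiation was scored by the NBT reduction method.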

[2] = biological target: T1, Vitamin D3 receptor (Bos taurus) (UniProt Q28037); assay: Binding affinity at bovine thymus Vitamin D3 receptor relative to 1-alpha,25-Dihydroxyvitamin D3.
T1 sequence (whole entry): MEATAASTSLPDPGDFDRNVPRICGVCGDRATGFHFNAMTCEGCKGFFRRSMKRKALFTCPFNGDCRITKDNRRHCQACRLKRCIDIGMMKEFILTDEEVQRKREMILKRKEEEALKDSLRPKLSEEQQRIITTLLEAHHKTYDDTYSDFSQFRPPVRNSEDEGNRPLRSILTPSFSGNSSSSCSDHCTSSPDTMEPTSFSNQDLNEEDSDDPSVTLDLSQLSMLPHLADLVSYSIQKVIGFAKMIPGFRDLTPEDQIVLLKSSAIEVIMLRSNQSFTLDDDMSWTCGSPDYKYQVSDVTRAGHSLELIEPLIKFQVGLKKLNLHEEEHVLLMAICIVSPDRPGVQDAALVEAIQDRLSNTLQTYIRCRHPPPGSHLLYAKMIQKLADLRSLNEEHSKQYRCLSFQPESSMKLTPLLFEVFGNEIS

relative binding affinity (RBA) [2]	Structure (SMILES)	Potency [1]
300	C=C1/C(=C\C=C2/CCC[C@]3(C)[C@@H]([C@H](C)CCCC(C)(C)O)CC[C@@H]23)C[C@@H](O)[C@H](CCCO)[C@@H]1O	240
370	C=C1/C(=C\C=C2/CCC[C@]3(C)[C@@H]([C@@H](C)CCCC(C)(C)O)CC[C@@H]23)C[C@@H](O)[C@H](CCCO)[C@@H]1O	4900
20	C=C1/C(=C\C=C2/CCC[C@]3(C)[C@@H]([C@H](C)CCCC(C)(C)O)CC[C@@H]23)C[C@@H](O)[C@H](CO)[C@@H]1O	10
70	C=C1/C(=C\C=C2/CCC[C@]3(C)[C@@H]([C@H](C)CCCC(C)(C)O)CC[C@@H]23)C[C@@H](O)[C@H](CCO)[C@@H]1O	86
190	C=C1/C(=C\C=C2/CCC[C@]3(C)[C@@H]([C@@H](C)CCCC(C)(C)O)CC[C@@H]23)C[C@@H](O)[C@H](CO)[C@@H]1O	570
320	C=C1/C(=C\C=C2/CCC[C@]3(C)[C@@H]([C@@H](C)CCCC(C)(C)O)CC[C@@H]23)C[C@@H](O)[C@H](CCO)[C@@H]1O	4030

The remaining lines, values behind:

Structure (SMILES)	relative binding affinity (RBA) [2]	Potency [1]
C=C1/C(=C\C=C2/CCC[C@]3(C)[C@@H]([C@@H](C)CCCC(C)(C)O)CC[C@@H]23)C[C@@H](O)[C@H](C)[C@@H]1O	1200	9688
C=C1/C(=C\C=C2/CCC[C@]3(C)[C@@H]([C@H](C)CCCC(C)(C)O)CC[C@@H]23)C[C@@H](O)[C@H](C)[C@@H]1O	400	258
C=C1/C(=C\C=C2/CCC[C@]3(C)[C@@H]([C@@H](C)CCCC(C)(C)O)CC[C@@H]23)C[C@@H](O)[C@H](CCC)[C@@H]1O	119	1750
C=C1/C(=C\C=C2/CCC[C@]3(C)[C@@H]([C@@H](C)CCCC(C)(C)O)CC[C@@H]23)C[C@@H](O)C[C@@H]1O	400	3571
C=C1/C(=C\C=C2/CCC[C@]3(C)[C@@H]([C@@H](C)CCCC(C)(C)O)CC[C@@H]23)C[C@@H](O)[C@H](CCCCO)[C@@H]1O	183	3910
C=C1/C(=C\C=C2/CCC[C@]3(C)[C@@H]([C@H](C)CCCC(C)(C)O)CC[C@@H]23)C[C@@H](O)[C@H](CCCC)[C@@H]1O	8	74
C=C1/C(=C\C=C2/CCC[C@]3(C)[C@@H]([C@H](C)CCCC(C)(C)O)CC[C@@H]23)C[C@@H](O)[C@H](CC)[C@@H]1O	40	106
C=C1/C(=C\C=C2/CCC[C@]3(C)[C@@H]([C@H](C)CCCC(C)(C)O)CC[C@@H]23)C[C@@H](O)C[C@@H]1O [CALCITRIOL]	100	100
C=C1/C(=C\C=C2/CCC[C@]3(C)[C@@H]([C@H](C)CCCC(C)(C)O)CC[C@@H]23)C[C@@H](O)[C@H](CCC)[C@@H]1O	20	44
C=C1/C(=C\C=C2/CCC[C@]3(C)[C@@H]([C@@H](C)CCCC(C)(C)O)CC[C@@H]23)C[C@@H](O)[C@H](CC)[C@@H]1O	150	4200
C=C1/C(=C\C=C2/CCC[C@]3(C)[C@@H]([C@@H](C)CCCC(C)(C)O)CC[C@@H]23)C[C@@H](O)[C@H](CCCC)[C@@H]1O	33	2300
C=C1/C(=C\C=C2/CCC[C@]3(C)[C@@H]([C@H](C)CCCC(C)(C)O)CC[C@@H]23)C[C@@H](O)[C@H](CCCCO)[C@@H]1O	120	460

From ChEMBL document CHEMBL1136290, “Concise synthesis and biological activities of 2alpha-alkyl- and 2alpha-(omega-hydroxyalkyl)-20-epi-1alpha,25-dihydroxyvitamin D3” (2003)
